Active and inactive are the calls of the source. No cut-off for these calls is given here.
What was measured:
[1] = biological target: T1, Peroxisome proliferator-activated receptor gamma (Homo sapiens, UniProt P37231)
T1 sequence (P37231 whole entry): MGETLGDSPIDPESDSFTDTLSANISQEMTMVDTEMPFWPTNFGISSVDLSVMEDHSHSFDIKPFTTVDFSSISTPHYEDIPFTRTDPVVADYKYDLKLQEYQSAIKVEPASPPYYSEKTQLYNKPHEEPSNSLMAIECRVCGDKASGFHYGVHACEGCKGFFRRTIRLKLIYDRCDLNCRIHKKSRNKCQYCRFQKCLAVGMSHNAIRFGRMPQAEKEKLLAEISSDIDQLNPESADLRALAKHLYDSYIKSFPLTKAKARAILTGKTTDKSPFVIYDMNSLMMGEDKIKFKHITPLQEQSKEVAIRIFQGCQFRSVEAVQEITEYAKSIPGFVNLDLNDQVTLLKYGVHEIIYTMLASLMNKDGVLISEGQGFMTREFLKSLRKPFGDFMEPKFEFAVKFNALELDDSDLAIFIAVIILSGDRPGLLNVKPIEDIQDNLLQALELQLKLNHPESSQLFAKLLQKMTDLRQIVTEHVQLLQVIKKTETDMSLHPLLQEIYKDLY

[2] = biological target: T2, Peroxisome proliferator-activated receptor alpha (Mus musculus) (UniProt P23204); test: Transactivation of mouse GAL4-fused PPARalpha LBD expressed in African green monkey COS7 cells co-expressing 5Gal4 pGL3 TK Luc after overnight incubation by luciferase reporter gene assay relative to fenofibric acid; type: cell-based
T2 sequence (whole entry): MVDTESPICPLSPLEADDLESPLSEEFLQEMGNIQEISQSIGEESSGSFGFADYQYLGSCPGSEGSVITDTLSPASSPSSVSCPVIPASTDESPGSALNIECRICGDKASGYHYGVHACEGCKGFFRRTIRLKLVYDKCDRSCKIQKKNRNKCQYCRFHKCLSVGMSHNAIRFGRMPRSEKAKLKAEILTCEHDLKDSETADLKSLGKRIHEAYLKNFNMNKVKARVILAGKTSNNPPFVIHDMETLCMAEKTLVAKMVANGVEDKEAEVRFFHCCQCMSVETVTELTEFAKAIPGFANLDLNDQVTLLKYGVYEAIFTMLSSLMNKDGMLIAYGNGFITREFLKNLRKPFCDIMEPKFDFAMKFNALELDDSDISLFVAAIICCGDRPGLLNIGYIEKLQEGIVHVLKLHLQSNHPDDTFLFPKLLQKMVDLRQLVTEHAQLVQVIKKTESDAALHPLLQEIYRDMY
Method in brief: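 Cell-based Gal-4 transactivation assay in COS-7 cells transfected with PPARα, PPARδ or PPARγ ligand-binding domain. EC50 and Emax were derived, with Emax as maximum activation in percent of control. EC50s are means of at least two independent experiments performed in triplicate.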

[3] = biological target: T1, Peroxisome proliferator-activated receptor gamma; remark: listed apart in the source
[4] = biological target: T1, Peroxisome proliferator-activated receptor gamma; remark: listed apart in the source
Mus musculus = test: Antidiabetic activity in C57BL/Ks mouse model of diabetic dyslipidemia assessed as decrease in plasma glucose level at 30 mg/kg, po qd administered via gavage for 10 days measured 4 hrs post last dose; type: functional, organism-based
Method in brief: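 Homozygous male C57BL/Ks-db (db/db) mice were gavaged once daily at 10 or 30 mg/kg, for 5 or 10 days. Retro-orbital blood was drawn before treatment and 4 h after the last gavage. Glucose and triglycerides were measured in serum. Results are expressed as % variation on the final day versus the control group. Analysis was one-way ANOVA with Dunnett's test.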

EC50 [1] [µM]	Emax [2] [%]	EC50 [3] [µM]	EC50 [4] [µM]	SMILES	Activity (Mus musculus)
1.92	72	4.11	4.1	O=C(O)CCCc1cc2cc(Cl)ccc2n1S(=O)(=O)c1ccc2ncsc2c1 [LANIFIBRANOR]	–
–	–	–	–	O=C(O)CCc1cc2cc(Cl)ccc2n1S(=O)(=O)c1ccccc1	Active

Source: ChEMBL document CHEMBL4020830, “Design, Synthesis, and Evaluation of a Novel Series of Indole Sulfonamide Peroxisome Proliferator Activated Receptor (PPAR) α/γ/δ Triple Activators: Discovery of Lanifibranor, a New Antifibrotic Clinical Candidate” (J Med Chem, 2018)
